Data published in article PMC6373376 (Clinical Pharmacokinetics, 2018).
Read-outs that look alike come from different tables or passages of the source.

What was measured:
[1] = assay type: in vivo, human
CYP2C9 = conditions: cited from earlier work
[2] = Study A: safety/tolerability; assay type: in vivo, human
Method in brief: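 Healthy adults; open-label, two-period, single-sequence design. Period 1: single oral 4 mg test compound on day 1. Period 2: azole CYP2C9 inhibitor 200 mg twice on day 1, then 200 mg once daily days 2–19, with 4 mg test compound on day 3. Washout 14–21 days. Safety covered all AEs and SAEs, physical exams, vital signs, ECG and lab tests, in everyone given at least one dose.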

[3] = cited from earlier work
[4] = Study B: safety/tolerability; assay type: in vivo, human
Method in brief: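 Healthy subjects genotyped for CYP2C9. Part 1: single oral 0.25 mg test compound to *1/*1 (n = 12), *2/*3 (n = 6) and *3/*3 (n = 6), then 42-day washout. Part 2: poor metabolisers only, 0.25 mg on days 1–2 and 0.5 mg on day 3. Safety covered all AEs and SAEs, cardiac monitoring, haematology, blood chemistry and urinalysis, in all dosed subjects.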

[5] = cited from earlier work; remark: listed apart in the source
CYP3A4 = conditions: cited from earlier work
[6] = assay type: in vivo, human; conditions: for T½ / Tlag / AUC(0-t) / AUC(0-inf) / Cmax / Tmax / half-life / Vd/F: Study B part 1, siponimod 0.25 mg single dose; for AUC / AUC(0-t) / AUC(0-inf) / Cmax / Tmax / half-life / Vd/F: human, plasma, oral, 0.25 mg; for AUC: AUC24, Study B part 1, siponimod 0.25 mg single dose; for AUC(0-t): AUClast; for half-life: T½; for Vd/F: VZ/F
[7] = assay type: in vivo, human; conditions: for Tlag / Tmax: median (range)
[8] = cited from earlier work; remark: listed apart in the source
[9] = same dosing regimen, ref unpublished data; cited from earlier work
[10] = single-ascending dose 0.1–75 mg
[11] = CYP2C9*1/*1, geometric mean (CV%)
[12] = CYP2C9*2/*3, geometric mean (CV%)
[13] = CYP2C9*3/*3, geometric mean (CV%)

In the case of `CCc1cc(/C(C)=N/OCc2ccc(C3CCCCC3)c(C(F)(F)F)c2)ccc1CN1CC(C(=O)O)C1` [Siponimod], the “AUC24 on day 3 higher versus the dose titration study data” value ([1]; Study B part 2, CYP2C9*2/*3, comparison with ref 15) is reported as 1.4 fold, the “AUC24 on day 3 higher versus the dose titration study data” value ([1]; Study B part 2, CYP2C9*3/*3, comparison with ref 15) is reported as 1.7 fold and the Tmax ([1]; human, plasma, po, 0.5 mg) is reported as 6 h. The AUC ([1]; human, plasma, po, 0.5 mg, AUC24, Study B part 2, day 3, CYP2C9*2/*3, mean) was 125 ng·h/mL, the AUC ([1]; human, plasma, po, 0.5 mg, AUC24, Study B part 2, day 3, CYP2C9*3/*3, mean) was 148 ng·h/mL and the “Contribution of CYP2C9 to metabolism (formation of M5)” value (CYP2C9) was 79.2%. For the same molecule, the “Contribution of the CYP2C9 pathway to total metabolic clearance (fm)” value (CYP2C9; determined in vitro) was 79%, the “Deaths or SAEs” value ([2]; Study A) was “No deaths or SAEs were reported” and the “Subjects who experienced AEs” value ([2]; Study A period 1, siponimod 4 mg alone) was 79%. For the same molecule, the “Subjects who experienced AEs” value ([2]; Study A period 2, siponimod + fluconazole) was 73%, the “Predicted increase in siponimod AUC in the presence of fluconazole” value ([3]; SimCYP simulation) was “two to three” and the “First-pass effect estimated by SimCYP” value ([3]; ref unpublished data) was ~5 % of the administered dose. The “Deaths or SAEs” value ([4]; Study B) was “No deaths or SAEs were reported”, the “Subjects reporting at least one AE” value ([4]; Study B part 2, 12 subjects) was 25% and the “Headache (most prevalent AE) incidence” value ([4]; Study B, in both parts) was 8.3%. For the same molecule, the “Single-dose maximum tolerated dose (MTD)” value ([5]; healthy subjects, single-ascending dose range study, ref unpublished data) was 25 mg, the “Earliest time measurable in plasma postdose” value ([5]; single-ascending dose 0.1–75 mg, 98 healthy subjects) was 0.25 h and the “Time at which Cmax was reached postdose” value [5, 10] was 3 to 8 h. For the same molecule, the “Time at which Cmax was reached, minimum–maximum” value [5, 10] was 0.25 to 24 h, the “T½, mean range” value ([5]; single-ascending dose study, ref unpublished data) was 27 to 57 h and the “Contribution of CYP3A4 to metabolism (formation of M5)” value (CYP3A4) was 18.5%. The T½ [6, 11] was 28.1 (18.5) h, the Tlag ([6]; CYP2C9*1/*1, median (range)) was 0.25 (0.00–0.50) h and the T½ [6, 12] was 50.9 (31.7) h. The Tlag ([6]; CYP2C9*2/*3, median (range)) was 0.25 (0.00–0.50) h, the Tlag ([6]; CYP2C9*3/*3, median (range)) was 0.50 (0.00–0.50) h and the AUC [6, 11] was 31.6 ng·h/mL. The AUC [6, 12] was 44.7 ng·h/mL, the AUC [6, 13] was 42.7 ng·h/mL and the AUC(0-t) [6, 11] was 68.6 ng·h/mL. It also gave an AUC(0-t) [6, 12] of 140 ng·h/mL, an AUC(0-t) [6, 13] of 266 ng·h/mL and an AUC(0-inf) [6, 11] of 70.5 ng·h/mL. It also gave an AUC(0-inf) [6, 12] of 144 ng·h/mL, an AUC(0-inf) [6, 13] of 271 ng·h/mL and a Cmax [6, 12] of 2.45 ng/mL. For the same molecule, the Cmax [6, 13] was 2.35 ng/mL, the Tmax ([6]; CYP2C9*1/*1, median (range)) was 4 h and the Tmax ([6]; CYP2C9*2/*3, median (range)) was 5 h. The Tmax ([6]; CYP2C9*3/*3, median (range)) was 4 h, the half-life [6, 12] was 51 h and the half-life [6, 13] was 126 h. It also gave a Vd/F [6, 11] of 144 L, a Vd/F [6, 12] of 127 L and a Vd/F [6, 13] of 167 L. For the same molecule, the “Increase in Cmax in the presence of fluconazole” value ([7]; Study A) was 10%, the Tlag ([7]; Study A, siponimod 4 mg + steady-state fluconazole) was 0 (0–0) h and the CL/F ([7]; Study A, siponimod 4 mg alone, geometric mean (CV%)) was 3.6 L/h. The Tlag ([7]; Study A, siponimod 4 mg alone) was 0.25 (0–0.5) h, the Tmax ([7]; Study A, siponimod 4 mg alone) was 4.0 (2.0–8.1) h and the AUC(0-inf) ([7]; human, plasma, oral, 4 mg) was 1120 ng·h/mL. For the same molecule, the Cmax ([7]; human, plasma, oral, 4 mg) was 31.2 ng/mL, the Vd/F ([7]; human, plasma, oral, 4 mg) was 210 L and the Tmax ([7]; human, plasma, oral, 4 mg, Tmax, Study A, siponimod 4 mg alone) was ~4 h. For the same molecule, the AUC(0-t) ([7]; human, plasma, po, 4 mg) was 1110 ng·h/mL, the “Tolerability of multiple doses” value ([8]; doses up to 20 mg daily for 28 days) was “well tolerated” and the “Time to steady-state of plasma siponimod” value ([8]; multiple-ascending dose 0.3–20 mg, 28 days, 48 healthy subjects) was “approximately 6 days”. The “Effective elimination half-life (T½)” value ([8]; multiple-ascending dose 0.3–20 mg, range) was 22 to 38 h and the “Tmax observed in historical data” value [9] was 1.35 h.
